# From ChEMBL document CHEMBL4725347, “Discovery of a Monoiodo Aza-BODIPY Near-Infrared Photosensitizer: in vitro and in vivo Evaluation for Photodynamic Therapy” (J Med Chem, 2020)
# The source made the active and inactive calls. No cut-off for these calls is given here.
# Columns and labels:
# [1] = Induction of singlet oxygen generation in isopropanol assessed as relative rate of DPBF degradation to MB at 1 uM irradiated with 90 mW/cm2 halogen light; assay type: functional
# In short: (§1)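 Singlet oxygen generation measured with 1,3-diphenylisobenzofuran (DPBF) as scavenger. The decrease in DPBF absorbance at 411 nm was monitored over time during light irradiation, and the photodegradation rate was calculated.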
# [2] = Dark toxicity in human HeLa cells assessed as reduction in cell viability after 3 hrs by MTT assay; assay type: cell-based
# In short: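 Compound was formulated with Cremophor EL/1,2-propanediol in PBS, filtered, and its concentration confirmed by UV-Vis. HeLa cells in DMEM with 10% FBS at 37 °C, 5% CO2 were seeded at 3×10^3 cells/well and adhered overnight. Cells were exposed to graded concentrations for 3 h without light, incubated 24 h, then MTT 0.5 mg/mL for 4 h; formazan dissolved in DMSO, A490 read.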
# [3] = Emission property of the compound in chloroform assessed as maximum emission wavelength by fluorescence spectrophotometric method; assay type: physicochemical
# In short: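 Fluorescence spectrum recorded in chloroform by fluorescence spectrophotometer at room temperature.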
# [4] = Absorption property of the compound in isopropanol assessed as absorption coefficient by UV-visible spectrophotometric method; assay type: physicochemical
# In short: (§2)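 Electronic absorption spectra recorded by UV-visible spectrophotometry at room temperature. Solvents were chloroform, isopropanol, acetonitrile, DMF, and PBS buffer containing 1% Cremophor EL/1,2-propanediol (10:3, v:v). Chloroform data were referenced to the non-halogenated parent dye.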
# [5] = Absorption property of the compound in N,N-dimethylformamide assessed as absorption coefficient by UV-visible spectrophotometric method; assay type: physicochemical; in short: as §2
# [6] = Absorption property of the compound in acetonitrile assessed as absorption coefficient by UV-visible spectrophotometric method; assay type: physicochemical; in short: as §2
# [7] = Absorption property of the compound in PBS containing 1% Cremophor EL/1,2-propanediol (10:3, v:v) system assessed as absorption coefficient by UV-visible spectrophotometric method; assay type: physicochemical; settings: buffer; in short: as §2
# [8] = Induction of singlet oxygen generation in PBS containing 1% Cremophor EL/1,2-propanediol (10:3, v:v) system assessed as relative rate of DPBF degradation to MB at 1 uM irradiated with 90 mW/cm2 halogen light; assay type: functional; in short: as §1
# HeLa [9] = experiment: Phototoxicity against human HeLa cells assessed as reduction in cell viability preincubated for 3 hrs followed by 54 J/cm2 light irradiation and measured after 24 hrs by MTT assay; assay type: functional, cell-based; settings: light or radiation study
# In short: (§3)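 PS formulated in PBS containing Cremophor EL/1,2-propanediol (10:3, v:v) after THF removal, filtered, with concentration confirmed by UV-Vis. Cells were grown in DMEM with 10% FBS and seeded at 3×10^3 per well overnight. They were incubated with PS for 3 h, irradiated at λ > 590 nm, kept 24 h at 37 °C, then given MTT (0.5 mg/mL, 4 h) with DMSO solubilization and A490 read-out.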
# [10] = Photostability of the compound in PBS containing 1% Cremophor EL/1,2-propanediol (10:3, v:v) system assessed as compound degradation irradiated with 90 mW/cm2 light; assay type: physicochemical; settings: buffer
# [11] = Dark toxicity in human MCF7 cells assessed as reduction in cell viability after 3 hrs by MTT assay; assay type: cell-based
# [12] = Absorption property of the compound in chloroform assessed as hypsochromic shift by measuring maximum absorption wavelength by UV-visible spectrophotometric method; assay type: physicochemical; in short: as §2
# HeLa [13] = experiment: Antitumor activity against human HeLa cells xenografted in Balb/c nu/nu mouse assessed as tumor growth inhibition at 2 mg/kg, iv pretreated for 15 mins followed by 54 J/cm2 light irradiation for 10 mins and measured after 24 days; assay type: functional, organism-based
# In short: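 Female Balb/c nu/nu mice with subcutaneous HeLa tumors (5×10^6 cells) reaching 80–100 mm³ on day 7 were randomized, n = 5 per group. Mice received 2 mg/kg by tail vein, or saline for controls. After 15 min the tumor was irradiated once with 54 J/cm² (75 W halogen lamp, >590 nm filter, 90 mW/cm², 10 min), unanaesthetized. Calipers every other day; V = 0.5×L×W²; body weight tracked.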
# MCF7 = experiment: Phototoxicity against human MCF7 cells assessed as reduction in cell viability preincubated for 3 hrs followed by 54 J/cm2 light irradiation and measured after 24 hrs by MTT assay; assay type: functional, cell-based; settings: MCF7, light or radiation study; in short: as §3
# [14] = Stability of the compound in acetonitrile assessed as compound degradation under dark condition; assay type: physicochemical
# [15] = Toxicity in human HeLa cells xenografted Balb/c nu/nu mouse assessed as body weight loss at 2 mg/kg, iv pretreated for 15 mins followed by 54 J/cm2 light irradiation for 10 mins and measured for 24 days; assay type: organism-based; settings: in vivo, 0.25 h
# In short: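 Female Balb/c nu/nu mice (18-22 g) carried subcutaneous HeLa cells (about 5×10^6, right back) and were treated on day 7 at a tumor volume of 80-100 mm³. Five mice per group received a tail-vein dose; saline controls were also irradiated. Fifteen minutes later the tumor was irradiated once with a 75 W halogen lamp (590 nm cut-on, 90 mW/cm², 10 min), without anaesthesia. Body weight was recorded every other day.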
# [16] = Absorption property of the compound in chloroform assessed as absorption coefficient by UV-visible spectrophotometric method; assay type: physicochemical; in short: as §2
# [17] = Photostability of the compound in isopropanol assessed as compound degradation irradiated with 90 mW/cm2 light; assay type: physicochemical
# [18] = Induction of singlet oxygen generation in N,N-dimethylformamide assessed as relative rate of DPBF degradation to MB at 1 uM irradiated with 90 mW/cm2 halogen light; assay type: functional; in short: as §1
# [19] = Photostability of the compound in N,N-dimethylformamide assessed as compound degradation irradiated with 90 mW/cm2 light; assay type: physicochemical
# [20] = Stability of the compound in PBS containing 1% Cremophor EL/1,2-propanediol (10:3, v:v) system assessed as compound degradation under dark condition; assay type: physicochemical; settings: buffer
# [21] = Photostability of the compound in acetonitrile assessed as compound degradation irradiated with 90 mW/cm2 light; assay type: physicochemical
# SW480 = experiment: Phototoxicity against human SW480 cells assessed as reduction in cell viability preincubated for 3 hrs followed by 54 J/cm2 light irradiation and measured after 24 hrs by MTT assay; assay type: functional, cell-based; settings: SW480, light or radiation study; in short: as §3
# [22] = Dark toxicity in human SW480 cells assessed as reduction in cell viability after 3 hrs by MTT assay; assay type: cell-based
Activity [3],Activity [4],Activity [5],Activity [6],Activity [7],Stabilty [10],Activity [12],Stabilty [14],Activity [16],Stabilty [17],Stabilty [19],Compound,fold change (FC) [1],IC50 at 3 h [2],fold change (FC) [8],IC50 (HeLa [9]),IC50 at 3 h [11],IC50 (MCF7),fold change (FC) [18],IC50 (SW480),IC50 at 3 h [22],also measured
720 nm,59300 M⁻¹ cm⁻¹,59300 M⁻¹ cm⁻¹,59300 M⁻¹ cm⁻¹,34000 M⁻¹ cm⁻¹,Stable,679 nm,Unstable,77000 M⁻¹ cm⁻¹,Stable,Unstable,COc1ccc(C2=[N+]3C(=Nc4c(-c5ccccc5)c(Br)c(-c5ccc(OC)cc5)n4[B-]3(F)F)C(c3ccccc3)=C2Br)cc1,4.5,> 50000 nM,1.9,130 nM,> 50000 nM,150 nM,0.36,160 nM,> 50000 nM,TGI (HeLa [13]): Active; Activity [15]: Non-Toxic; Stabilty [20]: Unstable; Stabilty [21]: Stable
,,,,,,,,,,,C=Cc1c(C)c2cc3nc(c(CC(=O)O)c4[nH]c(cc5nc(cc1[nH]2)C(C)=C5CC)c(C)c4C(=O)O)[C@@H](CCC(=O)O)[C@@H]3C [CHLORIN E6],,> 50000 nM,,1920 nM,> 50000 nM,3400 nM,,3100 nM,> 50000 nM,TGI (HeLa [13]): Active; Activity [15]: Toxic
723 nm,59300 M⁻¹ cm⁻¹,59300 M⁻¹ cm⁻¹,59300 M⁻¹ cm⁻¹,34000 M⁻¹ cm⁻¹,Stable,679 nm,Unstable,74000 M⁻¹ cm⁻¹,Stable,Unstable,COc1ccc(C2=[N+]3C(=Nc4c(-c5ccccc5)c(I)c(-c5ccc(OC)cc5)n4[B-]3(F)F)C(c3ccccc3)=C2I)cc1,7,> 50000 nM,2.2,590 nM,> 50000 nM,660 nM,0.66,1300 nM,> 50000 nM,Stabilty [20]: Unstable; Stabilty [21]: Stable
720 nm,59300 M⁻¹ cm⁻¹,59300 M⁻¹ cm⁻¹,59300 M⁻¹ cm⁻¹,34000 M⁻¹ cm⁻¹,Stable,679 nm,Unstable,76000 M⁻¹ cm⁻¹,Stable,Unstable,COc1ccc(C2=[N+]3C(=Nc4c(-c5ccccc5)c(Br)c(-c5ccc(OC)cc5)n4[B-]3(F)F)C(c3ccccc3)=C2I)cc1,6.8,> 50000 nM,2.3,310 nM,> 50000 nM,420 nM,0.65,530 nM,> 50000 nM,Stabilty [20]: Unstable; Stabilty [21]: Stable
